ChEMBL document CHEMBL2311514, “Further exploration of M₁ allosteric agonists: subtle structural changes abolish M₁ allosteric agonism and result in pan-mAChR orthosteric antagonism” (Bioorg Med Chem Lett, 2013)
Changes are numbered by the printed parent chain. pEC50, pIC50, pKi: −log10 of the molar value. Activity calls are given as the source filed them. The calls are words filed in the database; no cut-off is given here.

How the values were obtained:
[1] = target: T1, Muscarinic acetylcholine receptor M1 (Rattus norvegicus, UniProt P08482); test: (§1) Antagonist activity at rat muscarinic M1 receptor expressed in CHO cells assessed as inhibition of Ach-induced calcium response; assay type: functional, cell-based; details: for pIC50: read-out: IC50; for IC50: read-out: pIC50 (converted)
T1 sequence (P08482 whole entry): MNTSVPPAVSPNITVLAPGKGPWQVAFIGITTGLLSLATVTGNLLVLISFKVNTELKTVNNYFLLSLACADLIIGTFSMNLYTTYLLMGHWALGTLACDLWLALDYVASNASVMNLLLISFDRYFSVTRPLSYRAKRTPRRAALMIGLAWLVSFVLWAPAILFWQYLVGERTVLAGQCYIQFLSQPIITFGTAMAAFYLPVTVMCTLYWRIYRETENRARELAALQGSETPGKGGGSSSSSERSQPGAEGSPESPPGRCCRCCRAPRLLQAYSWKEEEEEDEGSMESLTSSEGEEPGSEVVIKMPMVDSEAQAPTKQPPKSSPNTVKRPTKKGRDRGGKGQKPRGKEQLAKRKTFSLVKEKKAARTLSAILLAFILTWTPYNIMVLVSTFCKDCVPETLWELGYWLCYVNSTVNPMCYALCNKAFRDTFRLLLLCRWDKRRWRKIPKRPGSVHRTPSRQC

[2] = target: T2, Muscarinic acetylcholine receptor M1 (Rattus norvegicus) (UniProt P08482); test: as §1; assay type: functional, cell-based
T2 sequence (whole entry): T1 sequence (P08482 whole entry)

[3] = target: T2, Muscarinic acetylcholine receptor M1 (Rattus norvegicus); test: (§2) Partial agonist activity at rat muscarinic M1 receptor expressed in CHO cells calcium response; assay type: functional, cell-based
Outline: (§3)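 Run in agonist mode as concentration-response curves on rat M1–M5 receptors. EC50 and pEC50 were taken from the curves. Efficacy was expressed as a percentage of the maximal acetylcholine response.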

[4] = target: T3, Muscarinic acetylcholine receptor M2 (Homo sapiens) (UniProt P08172); test: (§4) Antagonist activity at human muscarinic M2 receptor expressed in CHO cells assessed as inhibition of Ach-induced calcium response; assay type: functional, cell-based
T3 sequence (whole entry): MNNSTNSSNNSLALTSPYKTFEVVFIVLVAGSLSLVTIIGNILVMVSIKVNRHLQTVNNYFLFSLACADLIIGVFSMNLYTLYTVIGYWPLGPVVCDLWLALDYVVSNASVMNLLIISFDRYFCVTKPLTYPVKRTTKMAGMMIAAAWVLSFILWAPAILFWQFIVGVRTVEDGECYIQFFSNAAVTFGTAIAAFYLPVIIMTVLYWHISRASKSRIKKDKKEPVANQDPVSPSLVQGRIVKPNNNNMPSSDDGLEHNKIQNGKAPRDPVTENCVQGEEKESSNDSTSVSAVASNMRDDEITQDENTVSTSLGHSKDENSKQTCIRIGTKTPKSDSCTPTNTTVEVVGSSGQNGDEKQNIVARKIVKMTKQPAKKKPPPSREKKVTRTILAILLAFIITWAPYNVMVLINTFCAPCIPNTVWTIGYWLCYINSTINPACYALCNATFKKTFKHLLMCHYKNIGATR

[5] = target: T4, Muscarinic acetylcholine receptor M3 (Rattus norvegicus, UniProt P08483); test: (§5) Antagonist activity at rat muscarinic M3 receptor expressed in CHO cells assessed as inhibition of Ach-induced calcium response; assay type: functional, cell-based; details: for pIC50: read-out: IC50
T4 sequence (P08483 whole entry): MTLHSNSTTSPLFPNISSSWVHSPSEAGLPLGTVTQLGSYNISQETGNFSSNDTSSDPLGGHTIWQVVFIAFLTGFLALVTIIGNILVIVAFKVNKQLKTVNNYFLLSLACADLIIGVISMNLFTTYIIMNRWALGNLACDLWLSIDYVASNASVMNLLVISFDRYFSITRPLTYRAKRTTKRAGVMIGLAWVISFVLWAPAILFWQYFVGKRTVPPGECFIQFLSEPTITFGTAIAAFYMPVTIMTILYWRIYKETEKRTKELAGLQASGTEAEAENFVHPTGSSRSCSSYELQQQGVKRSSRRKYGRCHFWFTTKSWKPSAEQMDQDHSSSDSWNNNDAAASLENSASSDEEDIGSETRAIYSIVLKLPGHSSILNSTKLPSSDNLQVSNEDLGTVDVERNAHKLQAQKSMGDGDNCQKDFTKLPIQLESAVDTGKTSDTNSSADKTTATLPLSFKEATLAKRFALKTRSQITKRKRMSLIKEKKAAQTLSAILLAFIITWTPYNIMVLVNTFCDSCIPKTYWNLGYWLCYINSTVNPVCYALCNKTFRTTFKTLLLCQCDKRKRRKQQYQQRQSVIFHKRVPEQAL

[6] = target: T1, Muscarinic acetylcholine receptor M1; test: Displacement of [3H]NMS from rat muscarinic M1 receptor expressed in CHO cells after 3 hrs; assay type: cell-based
[7] = target: T5, Muscarinic acetylcholine receptor M4 (Rattus norvegicus, UniProt P08485); test: (§6) Antagonist activity at rat muscarinic M4 receptor expressed in CHO cells assessed as inhibition of Ach-induced calcium response; assay type: functional, cell-based
T5 sequence (P08485 whole entry): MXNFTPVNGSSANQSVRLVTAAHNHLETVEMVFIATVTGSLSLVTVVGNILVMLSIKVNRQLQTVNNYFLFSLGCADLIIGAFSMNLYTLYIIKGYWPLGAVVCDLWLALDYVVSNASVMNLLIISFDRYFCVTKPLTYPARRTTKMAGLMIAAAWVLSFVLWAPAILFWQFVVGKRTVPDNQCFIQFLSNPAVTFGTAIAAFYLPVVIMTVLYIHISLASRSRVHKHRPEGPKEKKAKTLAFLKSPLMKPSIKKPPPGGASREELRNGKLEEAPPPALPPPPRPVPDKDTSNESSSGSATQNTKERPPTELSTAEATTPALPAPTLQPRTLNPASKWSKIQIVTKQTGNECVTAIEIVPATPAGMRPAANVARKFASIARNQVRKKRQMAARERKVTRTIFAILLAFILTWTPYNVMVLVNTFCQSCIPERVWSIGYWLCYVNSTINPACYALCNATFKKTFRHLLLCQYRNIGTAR

[8] = target: T6, Muscarinic acetylcholine receptor M2 (Rattus norvegicus, UniProt P10980); test: (§7) Antagonist activity at rat muscarinic M2 receptor expressed in CHO cells assessed as inhibition of Ach-induced calcium response; assay type: functional, cell-based; details: for pIC50: read-out: IC50; for IC50: read-out: pIC50 (converted)
T6 sequence (P10980 whole entry): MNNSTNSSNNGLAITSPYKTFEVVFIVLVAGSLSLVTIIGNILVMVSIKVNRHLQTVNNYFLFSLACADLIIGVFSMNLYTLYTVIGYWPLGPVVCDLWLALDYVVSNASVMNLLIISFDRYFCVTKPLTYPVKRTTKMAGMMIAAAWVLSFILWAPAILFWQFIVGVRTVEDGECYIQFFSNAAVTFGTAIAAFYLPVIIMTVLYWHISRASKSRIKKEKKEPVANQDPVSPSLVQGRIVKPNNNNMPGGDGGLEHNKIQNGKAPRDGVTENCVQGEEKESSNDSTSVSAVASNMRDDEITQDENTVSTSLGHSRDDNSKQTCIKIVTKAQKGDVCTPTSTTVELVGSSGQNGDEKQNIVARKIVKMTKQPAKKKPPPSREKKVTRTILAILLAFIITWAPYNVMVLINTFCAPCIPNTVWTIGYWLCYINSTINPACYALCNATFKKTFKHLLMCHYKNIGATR

[9] = target: T7, Muscarinic acetylcholine receptor M5 (Homo sapiens) (UniProt P08912); test: (§8) Antagonist activity at human muscarinic M5 receptor expressed in CHO cells assessed as inhibition of Ach-induced calcium response; assay type: functional, cell-based
T7 sequence (whole entry): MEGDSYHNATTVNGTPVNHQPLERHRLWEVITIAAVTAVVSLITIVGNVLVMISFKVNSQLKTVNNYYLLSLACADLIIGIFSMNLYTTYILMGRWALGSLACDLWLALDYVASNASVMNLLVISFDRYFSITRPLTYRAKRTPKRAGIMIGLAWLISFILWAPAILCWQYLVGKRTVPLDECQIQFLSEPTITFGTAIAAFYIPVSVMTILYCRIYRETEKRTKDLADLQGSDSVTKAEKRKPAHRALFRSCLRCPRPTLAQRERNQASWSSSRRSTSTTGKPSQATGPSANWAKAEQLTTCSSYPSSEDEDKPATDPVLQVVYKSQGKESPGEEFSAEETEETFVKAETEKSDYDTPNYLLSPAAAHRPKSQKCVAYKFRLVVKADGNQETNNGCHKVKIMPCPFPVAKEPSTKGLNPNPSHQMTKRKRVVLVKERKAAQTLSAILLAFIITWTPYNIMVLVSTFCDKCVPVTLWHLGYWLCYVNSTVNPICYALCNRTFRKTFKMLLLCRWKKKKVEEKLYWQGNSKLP

[10] = target: T8, Muscarinic acetylcholine receptor M5 (Rattus norvegicus, UniProt P08911); test: (§9) Antagonist activity at rat muscarinic M5 receptor expressed in CHO cells assessed as inhibition of Ach-induced calcium response; assay type: functional, cell-based; details: for pIC50: read-out: IC50
T8 sequence (P08911 whole entry): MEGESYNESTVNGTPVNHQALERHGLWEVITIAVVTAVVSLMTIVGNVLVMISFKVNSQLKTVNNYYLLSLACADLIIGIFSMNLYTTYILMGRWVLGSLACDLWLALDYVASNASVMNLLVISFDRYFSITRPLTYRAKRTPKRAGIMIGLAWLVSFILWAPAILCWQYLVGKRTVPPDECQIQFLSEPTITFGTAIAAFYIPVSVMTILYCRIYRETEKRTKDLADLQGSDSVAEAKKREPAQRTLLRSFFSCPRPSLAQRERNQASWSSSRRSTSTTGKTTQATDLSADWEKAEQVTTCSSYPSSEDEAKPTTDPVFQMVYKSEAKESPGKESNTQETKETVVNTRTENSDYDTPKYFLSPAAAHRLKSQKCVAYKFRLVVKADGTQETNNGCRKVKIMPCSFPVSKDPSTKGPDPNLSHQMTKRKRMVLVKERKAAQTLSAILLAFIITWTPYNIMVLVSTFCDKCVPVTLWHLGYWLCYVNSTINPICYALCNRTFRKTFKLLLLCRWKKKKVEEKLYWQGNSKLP

[11] = target: T9, Muscarinic acetylcholine receptor M1 (Homo sapiens) (UniProt P11229); test: Antagonist activity at human muscarinic M1 receptor expressed in CHO cells assessed as inhibition of acetylcholine-induced calcium response; assay type: functional, cell-based
T9 sequence (whole entry): T1 sequence (P08482 whole entry) with V5A, S254T, S309P, K320R, G337A, V413I

[12] = target: T2, Muscarinic acetylcholine receptor M1 (Rattus norvegicus); test: Orthosteric antagonist activity at rat muscarinic M1 receptor expressed in CHO cells using [3HNMS] at 50 uM by dissociation kinetic studies; assay type: cell-based
[13] = target: T10, Muscarinic acetylcholine receptor M2 (Homo sapiens, UniProt P08172); test: Partial agonist activity at human muscarinic M2 receptor expressed in CHO cells calcium response; assay type: functional, cell-based
T10 sequence (P08172 whole entry): T3 sequence (whole entry)

[14] = target: T6, Muscarinic acetylcholine receptor M2; test: Partial agonist activity at rat muscarinic M2 receptor expressed in CHO cells calcium response; assay type: functional, cell-based; outline: as §3
[15] = target: T10, Muscarinic acetylcholine receptor M2; test: as §4; assay type: functional, cell-based
[16] = target: T11, Muscarinic acetylcholine receptor M5 (Homo sapiens, UniProt P08912); test: Partial agonist activity at human muscarinic M5 receptor expressed in CHO cells calcium response; assay type: functional, cell-based
T11 sequence (P08912 whole entry): T7 sequence (whole entry)

[17] = target: T11, Muscarinic acetylcholine receptor M5; test: as §8; assay type: functional, cell-based
[18] = target: T4, Muscarinic acetylcholine receptor M3; test: Partial agonist activity at rat muscarinic M3 receptor expressed in CHO cells calcium response; assay type: functional, cell-based; outline: as §3
[19] = target: T2, Muscarinic acetylcholine receptor M1 (Rattus norvegicus); test: Partial agonist activity at rat muscarinic M1 receptor expressed in CHO cells calcium response relative to acetylcholine; assay type: functional, cell-based; outline: as §3
[20] = target: T1, Muscarinic acetylcholine receptor M1; test: as §2; assay type: functional, cell-based; outline: as §3
[21] = target: Muscarinic acetylcholine receptor M3 (Rattus norvegicus) (UniProt P08483); test: as §5; assay type: functional, cell-based
Muscarinic acetylcholine receptor M3 (Rattus norvegicus), sequence (P08483 whole entry, looked up): as the sequence (P08483 whole entry) above

[22] = target: T12, Muscarinic acetylcholine receptor M4 (Rattus norvegicus) (UniProt P08485); test: as §6; assay type: functional, cell-based
T12 sequence (whole entry): T5 sequence (P08485 whole entry)

[23] = target: T13, Muscarinic acetylcholine receptor M2 (Rattus norvegicus) (UniProt P10980); test: as §7; assay type: functional, cell-based
T13 sequence (whole entry): T6 sequence (P10980 whole entry)

[24] = target: T14, Muscarinic acetylcholine receptor M5 (Rattus norvegicus) (UniProt P08911); test: as §9; assay type: functional, cell-based
T14 sequence (whole entry): T8 sequence (P08911 whole entry)

## Cc1ccccc1CN1CCC(N2CCC(n3c(=O)[nH]c4ccccc43)C(F)C2)CC1 (centres undefined)
[1]
  pIC50: 5.31
[2]
  Imax: 13.6%
[3]
  Activity: inactive
[4]
  inhibition: Active
[5]; cho
  pIC50: < 5.00
[5]; read-out: pIC50 (converted)
  IC50: > 10 µM
[6]
  pKi: 5.87
[7]
  pIC50: 5.28
[8]; cho
  pIC50: < 5.00
[8]
  IC50: > 10000 nM
[9]
  inhibition: Active
[10]; cho
  pIC50: < 5.00
[10]; read-out: pIC50 (converted)
  IC50: > 10 µM
[11]
  inhibition: Active
[12]
  Activity: Active

## Cc1ccccc1CN1CCC(N2CC3CC(n4c(=O)[nH]c5ccccc54)CC3C2)CC1 (centres undefined)
[1]
  pIC50: 5.19
[2]
  Imax: -1.07%
[3]
  Activity: inactive
[5]
  pIC50: < 5.00
[7]
  pIC50: < 5.00
[8]
  pIC50: < 5.00
[10]
  pIC50: < 5.00

## Cc1ccccc1CN1CCC(N2CCC(n3c(=O)[nH]c4ccccc43)CC2)CC1
[13]
  pEC50: < 4.52
[14]
  pEC50: < 4.52
[15]
  pIC50: 5.46
[5]
  pIC50: 5.26
[16]
  pEC50: < 4.52
[8]
  pIC50: 5.89
[17]
  pIC50: 5.31
[10]
  pIC50: 5.40
[18]
  pEC50: < 4.52
[19]
  Imax: 69.3%

## CCOC(=O)N1CCC(N2CCC[C@@H](NC(=O)c3cccc(Br)c3)C2)CC1
[20]
  pEC50: 5.70
[19]
  Imax: 37.4%

## CCOC(=O)N1CCC(N2CCC[C@@H](NC(=O)c3cc(Br)cc(Br)c3)C2)CC1
[1]
  IC50: 3.39 µM
[2]
  Imax: 0.4%

## CCOC(=O)N1CCC(N[C@H]2CCCN(C(=O)c3ccccc3)C2)CC1
[1]
  pIC50: 6.56
  IC50: 0.479 µM
[2]
  Imax: 3%
[21]
  inhibition: Active
[22]
  inhibition: Active
[23]
  inhibition: Active
[24]
  inhibition: Active

## CCOC(=O)N1CCC(N2CCC[C@@H](NC(=O)c3ccc(C(F)(F)F)nc3)C2)CC1
[1]
  IC50: 3.16 µM
[2]
  Imax: 2.7%
[5]
  pIC50: < 5.00
[7]
  pIC50: < 5.00
[8]
  IC50: 1070 nM
[10]
  pIC50: < 5.00
